Compound activity: PubChem, several laboratories
Most compounds without a hit are left out; they make up all but 1.6% or so of the library.
ADAM10 inh – inhibitors of human ADAM10; O14672; recombinant ADAM10, EDANS/DABCYL FRET peptide cleavage, 3 h; inhibition, % at 7 µM; 370,000 compounds, 0.62% hits;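 active means inhibition above a per-campaign cutoff equal to the mean of compounds falling between control-based bounds plus 3 SD, cut at about 20% in these data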
Target sequence (O14672 214-748 limits assumed): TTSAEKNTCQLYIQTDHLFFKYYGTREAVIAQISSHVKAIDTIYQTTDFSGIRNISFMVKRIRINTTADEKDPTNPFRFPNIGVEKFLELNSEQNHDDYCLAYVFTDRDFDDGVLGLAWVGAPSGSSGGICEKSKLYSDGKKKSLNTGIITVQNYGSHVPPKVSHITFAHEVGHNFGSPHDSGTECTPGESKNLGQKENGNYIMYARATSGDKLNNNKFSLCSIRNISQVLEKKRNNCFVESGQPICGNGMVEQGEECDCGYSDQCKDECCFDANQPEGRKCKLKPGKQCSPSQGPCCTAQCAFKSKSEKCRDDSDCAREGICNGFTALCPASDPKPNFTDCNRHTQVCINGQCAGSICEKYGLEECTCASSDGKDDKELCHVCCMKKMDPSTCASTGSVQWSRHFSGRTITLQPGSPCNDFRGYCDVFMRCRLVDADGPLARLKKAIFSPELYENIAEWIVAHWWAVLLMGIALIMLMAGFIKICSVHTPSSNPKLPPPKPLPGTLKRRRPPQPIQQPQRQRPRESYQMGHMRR
ADAM17 inh – inhibits human ADAM17; recombinant ADAM17, EDANS/DABCYL FRET peptide cleavage; 370,000 compounds, 0.83% hits; P78536; inhibition, % at 6.95 µM;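 active means inhibition above the mean of compounds lying between control limits plus 3 SD, set per campaign, cut at about 8.5% in these data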
MT1-MMP act inh – MT1-MMP (human) activation inhibition | GFP/RFP ratio change, % at 20 µM | HT1080 RFP-PRO-GFP cells, GFP/RFP ratio fluorescence, overnight; percent of plate control window, DMSO zero | AID 651647 | 360,000 compounds, 0.061% hits | P50281;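 active means GFP/RFP ratio change of at least 30% with cell ATP level not reduced by more than half and red fluorescence within 50% of control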
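Assay system: RFP-PRO-GFP reporter HT1080 cells; read-out basis: GFP/RFP fluorescence ratio; benchmarks: DMSO wells and RFP-L50D-GFP cells; doses: 20 µM single dose, 1% DMSO; schedule: overnight cell settling, then overnight compound exposure, 37 °C, 5% CO2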
DDE Tn7 FP inh – inhibitors of Tn7 peptide binding to human fibrin DD(E). 370,000 compounds, 0.13% hits. inhibition, % at 8.3 µM. FP displacement of FITC-Tn7 peptide from fibrin DD(E); 0% = median of compound wells per plate;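 active means inhibition above the mean of compounds falling within the control limits plus 3 SD of them, cut at about 14% in these data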
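Assay system: Human fibrin DD(E) protein | Medium: Tris buffer with calcium and detergent, pH 7.8 | Reagent: 0.1 µM fluorescent Tn7 | Compound dosing: Single point at 8.3 µM | Times: 10 min preincubation, 3 h with tracer, room temperature | Detection: Fluorescence polarization of the labelled Tn7 tracer | Controls: Aha-Tn7 high control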
Tn6 DDE FP – disrupts Tn6 cyclic peptide binding to fibrin D-Dimer-E complex | Fibrin DD(E) TRITC-Tn6 fluorescence polarization displacement | 370,000 compounds, 0.21% hits | inhibition, % at 8.3 µM;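 active means inhibition above a per-campaign cutoff: mean of compounds within control limits plus 3 SD, cut at about 15% in these data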
ADAM10 ctr – counter-screen for ADAM17 exosite inhibitors: inhibitors of human ADAM10. recombinant ADAM10, EDANS/DABCYL FRET peptide cleavage, 3 h. shares compounds with ADAM17 inh. inhibition, % at 6.95 µM. 2,900 compounds, 47% hits. AID 743256;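 active means mean inhibition over the triplicate runs exceeds the activity threshold set in the earlier primary screen, cut at about 20% in these data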
ADAM17 confirm – confirmation of inhibitors of human ADAM17; recombinant ADAM17, EDANS/DABCYL QFRET peptide cleavage; inhibition, % at 6.95 µM; AID 743257; shares compounds with ADAM17 inh; 2,900 compounds, 65% hits;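 active means mean inhibition across replicates above the hit cutoff set in the primary screen, cut at about 8.5% in these data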
Each line names hits and unclear results; the compound was inactive in the other large screens (follow-up assays come after a bar, where shown).

C[C@@H]1CN([C@@H](C)CO)C(=O)CCCn2nncc2CO[C@H]1CN(C)C(=O)Nc1ccc(N2CCN(C)CC2)cc1	none (no result: MT1-MMP act inh)
c1ccc(CCn2nnc(-c3ccc(N4CCOCC4)cc3)n2)cc1	none (no result: MT1-MMP act inh)
CC(C)(C)OC(=O)NCCCC[C@H](NC(=O)c1nc[nH]c1C(=O)NC1CCN(C(=O)OC(C)(C)C)CC1)C(=O)OC(C)(C)C	ADAM17 inh 8.9 | ADAM10 ctr inactive | ADAM17 confirm inactive
Cc1ccc(/C=C/C(=O)Nc2ccc(Oc3ccccc3)cc2)o1	ADAM17 inh 12.9 | ADAM10 ctr inactive | ADAM17 confirm 11.2
C=CCN1C(=O)[C@@H](CC(=O)N2CCC(c3ccccc3)CC2)[C@]2(C(=O)OCC)CCCCC/C=C/12	none (no result: MT1-MMP act inh)
COc1ccccc1NC(=O)N(C)C[C@H]1OCc2cn(nn2)CCCC(=O)N([C@H](C)CO)C[C@@H]1C	none (no result: MT1-MMP act inh)
CCc1cc(-c2nnn(CCC3COCCO3)c2CC)ccc1-c1cn(CCc2c[nH]c3ccccc23)nn1 (configuration not stated)	ADAM17 inh 8.6 | ADAM10 ctr inactive | ADAM17 confirm 9.4
Cc1cccc(-n2c(SCC(=O)NCc3ccc4c(c3)OCO4)nc3ccccc3c2=O)c1	none
CC(Sc1nc2ccccc2s1)C(=O)N(C)Cc1ccccc1 (configuration not stated)	ADAM17 inh 8.8 | ADAM10 ctr inactive | ADAM17 confirm inactive
Cc1ccc(O)c(-c2cc(C(=O)Nc3ccc(S(=O)(=O)N4CC(C)OC(C)C4)cc3)[nH]n2)c1 (configuration not stated)	ADAM17 inh 9.2 | ADAM10 ctr inactive | ADAM17 confirm 9.4
CN(c1ccc(C(=O)NCCSCc2ccccc2)cc1)S(=O)(=O)c1ccccc1	none
O=S(=O)(c1ccc(F)cc1)n1c(CN2CCOCC2)nc2ccccc21	none (no result: MT1-MMP act inh)
O=C(Nc1ccc([N+](=O)[O-])cc1)Nn1cnnc1	ADAM17 inh 10 | ADAM10 ctr inactive | ADAM17 confirm inactive
CN(Cc1cccs1)C(=O)CCc1ccc(S(=O)(=O)N2CCOCC2)cc1	ADAM17 inh 11.4 | ADAM10 ctr inactive | ADAM17 confirm inactive
COc1cccc(NC(=O)c2csc3c2CCCC3)c1	ADAM17 inh 13.0 | ADAM10 ctr inactive | ADAM17 confirm inactive
COC(=O)c1ccc(COc2ccccc2/C=N/NC(=O)c2cccnc2)cc1	ADAM17 inh 8.7 | ADAM10 ctr inactive | ADAM17 confirm inactive
COc1ccc(C)cc1S(=O)(=O)N(CC(=O)N1CCOCC1)Cc1ccccc1	none
O=C1CCN(S(=O)(=O)c2ccccc2)CCN1CCOCc1cccc(F)c1	ADAM17 inh 10.1 | ADAM10 ctr inactive | ADAM17 confirm inactive
O=C(O)C(=Cc1ccc([N+](=O)[O-])cc1)c1ccccc1	none (no result: MT1-MMP act inh)
C[C@H](CO)N1C[C@H](C)[C@@H](CN(C)S(=O)(=O)c2ccccc2)Oc2c(NC(=O)c3ccncc3)cccc2C1=O	ADAM17 inh 11.1 | ADAM10 ctr inactive | ADAM17 confirm inactive
C=C(C)c1cccc(C(C)(C)NC(=O)N2CCOCC2)c1	none
Cc1ccc2nc(-c3ccc(C#N)cc3)c(Cc3cccc(F)c3)n2c1	none (no result: MT1-MMP act inh)
COc1ccc(C2=NS(=O)(=O)N(C)C(C(=O)Nc3ccc(C)cc3)=C2)cc1	ADAM17 inh 8.9 | ADAM10 ctr inactive | ADAM17 confirm 14
CCCCCCCCN1C(=O)[C@@H](CC(=O)NCCc2ccccc2OC)C[C@@]2(C(=O)OC)C1=C[C@H](C1CCCC1)O[C@@H]2C	none (no result: MT1-MMP act inh)
CN(C)S(=O)(=O)c1cccc(C(=O)N/N=C\c2ccccc2[N+](=O)[O-])c1	none (no result: MT1-MMP act inh)
Cc1cccc(C)c1NC(=O)C1(C)CSCC(=O)N1CCc1ccc(O)cc1 (configuration not stated)	ADAM17 inh 11 | ADAM10 ctr inactive | ADAM17 confirm inactive
Cc1cccc(C)c1NC(=O)C1(C)CSCC(=O)N1CC(C)C (configuration not stated)	none (no result: MT1-MMP act inh)
COC(=O)[C@H](C(C)C)N(CCCc1cn(CC2CCCCC2)nn1)S(=O)(=O)c1ccc(F)cc1Br	ADAM17 inh 10.7 (no result: MT1-MMP act inh) | ADAM10 ctr 26.5 | ADAM17 confirm 14.5
O=C(CN1c2ccccc2Sc2ccccc21)NNC(=O)Nc1cccc(Cl)c1	ADAM17 inh 8.8 | ADAM10 ctr inactive | ADAM17 confirm 8.9
COCCNC(=O)Cn1nc(-c2ccccc2OC)ccc1=O	none
CCCSc1ccc([C@@H]2[C@H]3C(=O)N(CC)C(=O)[C@H]3[C@]3(C(=O)OC)CCCN23)cc1	ADAM17 inh 13 | ADAM10 ctr inactive | ADAM17 confirm inactive
CCN(c1cccc(C)c1)S(=O)(=O)c1ccc2c(c1)CCN2C(C)=O	none
Cc1ccccc1NC(=S)/C(=C(\[O-])c1cc(C)n(Cc2ccccc2Cl)c1C)[n+]1ccccc1	ADAM17 inh 12 | ADAM10 ctr 24 | ADAM17 confirm 9.4
C=C1CC2(CC(c3ccccc3)OC(c3ccccc3)C2)OC1=O (configuration not stated)	ADAM17 inh 9.6 | ADAM10 ctr inactive | ADAM17 confirm inactive
CCOC(=O)c1c(C)[nH]c(N=Nc2cccc(C)c2)c1C	ADAM17 inh 9.7 | ADAM10 ctr 24 | ADAM17 confirm 14
O=[N+]([O-])c1cc(C(F)(F)F)ccc1NCCc1c[nH]c2ccccc12	none
CCN(C(=O)c1ccc(C(C)(C)C)cc1)c1nnc(Cn2nnc3ccccc32)s1	ADAM17 inh 9.3 | ADAM10 ctr inactive | ADAM17 confirm 9.5
COC(=O)[C@]12C[C@H](CC(=O)NCCc3ccccc3OC)C(=O)N(Cc3ccc4c(c3)OCO4)C1=C[C@H](COCc1ccccc1)O[C@@H]2C	none (no result: MT1-MMP act inh)
COc1ccccc1NC(=S)N1C2CCC1CC(NC(=O)NC13CC4CC(CC(C4)C1)C3)C2 (configuration not stated)	none
CC(C)CC(=O)NC(=S)Nc1nc(-c2cccc3ccccc23)cs1	ADAM17 inh 14 (no result: MT1-MMP act inh) | ADAM10 ctr inactive | ADAM17 confirm inactive
COc1ccc(C(=O)N[C@H]2CC[C@@]34CCCN3C(=O)CCC[C@H]4[C@H]2C)cc1	none (no result: MT1-MMP act inh)
C=CCN1[C@@H](C)[C@H](c2ccccc2)Oc2cccc(NCC(C)C)c2S1(=O)=O	none (no result: MT1-MMP act inh)
O=C(CN1CCOCC1)Nc1ccccc1F	ADAM17 inh 9.1 | ADAM10 ctr inactive | ADAM17 confirm inactive
